A1 apoptosis 2: blocks A1, raising caspase activity; MEF A1-2A-BIM cells, caspase-Glo luminescence, 3 h; percent of clofoctol response, DMSO zero; caspase activation, % (no concentration beside the values); 24,000 tested, under 10 active; AID 2465; in the data active = caspase activation above about 5.9%
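system = A1-2A-BIM-expressing MEF cells | quantity = 2500 MEF cells/well | dosing = 50 nL compound per well, pinned | schedule = overnight cell settling, then 3 h compound exposure, 37 °C | signal = luminescence from DEVD-luciferin Caspase-Glo reagent, 1:1 in 50 mM HEPES, 1 h RT | read-out = Caspase-3/7 activation, seen as rise in luminescence signal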
A number is an active result. Shown is part of a subset that was picked to be rich in hits.

What do the screens show for `CCO[C@@H]1OC(C(=O)N2CCOCC2)=C[C@H](c2ccc3c(c2)OCO3)[C@H]1CCCO`?
A1 apoptosis 2: inactive

How did O=C(NO)c1ccc(C(=O)N/N=C/c2cc(F)ccc2O)cc1 do in these assays?
A1 apoptosis 2: inactive

Results for Cc1nnc(Sc2ccc(/C=N/NC(=O)c3ccc(C(=O)NO)cc3)o2)n1C ?
A1 apoptosis 2: inactive

How did [N-]=[N+]=NCc1ccccc1C[C@]1(C(=O)NCC(O)CO)N=C(c2ccc(OCCCO)cc2)O[C@H]1c1ccccc1 (some centres not stated) do in these assays?
A1 apoptosis 2: inactive

Results for COCCOC(=O)N1C(=O)[C@@]2(c3ccccc31)[C@H](C(=O)N1CCc3cc(OC)c(OC)cc3C1)[C@H]1C(=O)O[C@H](c3ccccc3)[C@H](c3ccccc3)N1[C@@H]2c1ccccc1OCCO ?
A1 apoptosis 2: inactive

What do the screens show for `NC(=O)NCC#Cc1ccc2c(c1)[C@]1(C(=O)N2)[C@H](C(=O)N2CCCCCCC2)[C@H]2C(=O)O[C@H](c3ccccc3)[C@H](c3ccccc3)N2[C@@H]1c1ccc(O)cc1`?
A1 apoptosis 2: inactive

Results for COc1ccc(S(=O)(=O)N(C)C[C@@H]2Oc3c(NS(=O)(=O)c4ccccc4)cccc3C(=O)N([C@@H](C)CO)C[C@H]2C)cc1 ?
A1 apoptosis 2: inactive

How did O=C(NO)c1ccc(C(=O)N/N=C/c2ccccc2OCCO)cc1 do in these assays?
A1 apoptosis 2: inactive

How did O=C(CCCCCCC(=O)Nc1ccccc1O)N/N=C\c1ccc2ccccc2n1 do in these assays?
A1 apoptosis 2: inactive

What do the screens show for `CCOc1cc(/C=N/NC(=O)CCCCCCC(=O)NO)ccc1O`?
A1 apoptosis 2: inactive

How did O=C(NO)c1cccc(C(=O)N/N=C/c2ccoc2)c1 do in these assays?
A1 apoptosis 2: inactive

What do the screens show for `O=C(CCCCCCC(=O)Nc1ccccc1O)N/N=C/[C@@H](O)[C@H](O)[C@H](O)CO`?
A1 apoptosis 2: inactive

Results for COc1ccc([Si](C)(C)[C@@H]2[C@@H](CCO)O[C@]3(C(=O)N(C)c4ccccc43)[C@H]2C)cc1 ?
A1 apoptosis 2: inactive

How did O=C(CCCCCC(=O)N/N=C/c1ccc(Br)s1)NO do in these assays?
A1 apoptosis 2: inactive

What do the screens show for `CC1(C)[C@H]2CC=C(/C=N\NC(=O)CCCCCCC(=O)O)[C@@H]1C2`?
A1 apoptosis 2: inactive

How did O=C(CCCCCCC(=O)Nc1ccccc1O)N/N=C/c1ccc(N2CCCC2)cc1 do in these assays?
A1 apoptosis 2: inactive

Results for O=C(NO)c1cccc(C(=O)N/N=C/c2ccc(Oc3ccccc3)cc2)c1 ?
A1 apoptosis 2: inactive

What do the screens show for `COc1ccc([Si](C)(C)[C@@H]2[C@@H](CCO)O[C@]3(C(=O)N(c4ccccc4)c4ccccc43)[C@H]2C)cc1`?
A1 apoptosis 2: inactive

What do the screens show for `Cc1[nH]cnc1/C=N/NC(=O)c1ccccc1O`?
A1 apoptosis 2: inactive

Results for COc1ccc([Si](C)(C)[C@@H]2[C@@H](CCO)O[C@]3(C(=O)N(C)c4c(Br)cc(C)cc43)[C@H]2C)cc1 ?
A1 apoptosis 2: 44

What do the screens show for `[N-]=[N+]=NCc1ccccc1C[C@@]1(C(=O)NCC(O)CO)N=C(c2ccc(OCCCO)cc2)O[C@@H]1c1ccccc1` (some centres not stated)?
A1 apoptosis 2: 5.9

Results for O=C(O)CCCCCC(=O)N/N=C/c1cn(S(=O)(=O)c2ccccc2)c2ccccc12 ?
A1 apoptosis 2: inactive

What do the screens show for `COC(=O)c1ccc([C@@H]2C=C(C(=O)O)O[C@H](OCCCCO)C2)cc1`?
A1 apoptosis 2: inactive

What do the screens show for `O=C(O)CCCCCC(=O)N/N=C/c1cccc(Br)c1`?
A1 apoptosis 2: inactive

What do the screens show for `O=C(N/N=C/c1cc(Cl)cc(Cl)c1O)c1ccccc1O`?
A1 apoptosis 2: inactive

Results for COc1ccc(COC[C@]23NC(=S)N[C@H](c4ccccc4O2)[C@H]3CO[Si](C)(C)C(C)(C)C)cc1 ?
A1 apoptosis 2: inactive

Results for O=C(CCCCCCC(=O)Nc1ccccc1O)N/N=C/c1cc(Br)ccc1O ?
A1 apoptosis 2: inactive

Results for C[C@@H]1CN([C@H](C)CO)C(=O)Cc2cc(NC(=O)Nc3ccc(C(F)(F)F)cc3)ccc2O[C@H]1CN(C)Cc1ccc(C(F)(F)F)cc1 ?
A1 apoptosis 2: inactive

Results for CCN(CC)c1ccc(/C=N/NC(=O)c2ccccn2)c(O)c1 ?
A1 apoptosis 2: inactive

Results for COC(=O)CCCCCCC(=O)N/N=C/[C@H](O)[C@@H](O)[C@H](O)[C@H](O)CO ?
A1 apoptosis 2: inactive

What do the screens show for `O=C(CCCCCC(=O)Nc1ccccc1O)N/N=C/c1cc(O)ccc1[N+](=O)[O-]`?
A1 apoptosis 2: inactive

How did O=C(N/N=C/c1ccc(N2CCCC2)cc1)c1ccccn1 do in these assays?
A1 apoptosis 2: inactive

What do the screens show for `COc1ccc([Si](C)(C)[C@H]2[C@H](CCn3cc(CCO)nn3)O[C@@]3(C(=O)N(Cc4ccc(N5CCOC5=O)cc4)c4ccccc43)[C@@H]2C)cc1`?
A1 apoptosis 2: inactive

How did COc1ccccc1CN1C(=O)c2ccccc2[C@@]2(Cc3ccccc3N(CCCN(C)C)C2=O)[C@@H]1c1ccc(CO)cc1 do in these assays?
A1 apoptosis 2: inactive

Results for CCCCN(CCCC)c1ccc(/C=N/NC(=O)CCCCCCC(=O)OC)cc1 ?
A1 apoptosis 2: inactive

What do the screens show for `O=C(N/N=C/c1ccc(-c2ccccc2)c(F)c1)c1ccccc1O`?
A1 apoptosis 2: inactive

Results for O=C(CCCCCCC(=O)Nc1ccccc1O)NN=C1CCCCCC1 ?
A1 apoptosis 2: inactive

What do the screens show for `Cc1ccc(/C=N/NC(=O)c2cccc(C(=O)NO)c2)o1`?
A1 apoptosis 2: inactive

What do the screens show for `O=C(CCCCCCC(=O)Nc1ccccc1O)N/N=C/c1ccc([N+](=O)[O-])s1`?
A1 apoptosis 2: inactive

Results for O=C(O)CCCCCCC(=O)N/N=C/C1CCCCC1 ?
A1 apoptosis 2: inactive

How did COc1ccc(/C=N/NC(=O)c2cccc(C(=O)NO)c2)cc1 do in these assays?
A1 apoptosis 2: inactive

How did O=C(NO)c1cccc(C(=O)N/N=C/c2cn(S(=O)(=O)c3ccccc3)c3ccccc23)c1 do in these assays?
A1 apoptosis 2: inactive

What do the screens show for `COC(=O)[C@@]1(Cc2ccccc2CN=[N+]=[N-])N=C(c2ccc(OCCCO)cc2)O[C@H]1c1ccccc1`?
A1 apoptosis 2: inactive

Results for O=C(NO)c1ccc(C(=O)N/N=C/c2ccc(CO)o2)cc1 ?
A1 apoptosis 2: inactive

How did COCCCNC(=O)[C@@]1(Cc2ccccc2I)c2ccccc2C(=O)N(Cc2ccccc2OC)[C@H]1c1ccc(CO)cc1 do in these assays?
A1 apoptosis 2: inactive

What do the screens show for `C[C@@H]1CN([C@H](C)CO)C(=O)Cc2cc(NC(=O)Nc3ccc(C(F)(F)F)cc3)ccc2O[C@@H]1CN(C)Cc1ccc(C(F)(F)F)cc1`?
A1 apoptosis 2: inactive

What do the screens show for `O=C(NO)c1ccc(C(=O)N/N=C/c2cccc(O)c2)cc1`?
A1 apoptosis 2: inactive

How did C[C@H](CO)N1C[C@H](C)[C@H](CN(C)Cc2ccc(C(F)(F)F)cc2)Oc2ccc(NC(=O)Nc3ccc(C(F)(F)F)cc3)cc2CC1=O do in these assays?
A1 apoptosis 2: 6.6

Results for COC(=O)CCCCCCC(=O)N/N=C/CCC1CCCCC1 ?
A1 apoptosis 2: inactive

How did O=C(NO)c1cccc(C(=O)N/N=C/c2ccc(O)c(O)c2O)c1 do in these assays?
A1 apoptosis 2: inactive

Results for COc1ccc(Br)c(/C=N/NC(=O)c2ccccn2)c1 ?
A1 apoptosis 2: inactive

How did CC(C)=CCC[C@H](C)C/C=N/NC(=O)CCCCCC(=O)NO do in these assays?
A1 apoptosis 2: inactive

How did O=C(CCCCCC(=O)N/N=C/c1ccco1)NO do in these assays?
A1 apoptosis 2: inactive

Screens (PubChem BioAssay)
